In ChEMBL document CHEMBL1152589, “Identification and characterization of novel sirtuin inhibitor scaffolds” (Bioorg Med Chem, 2009):
The source made the active and inactive calls. The calls are words filed in the database; no cut-off is given here.

Assays:
[1] = biological target: NAD-dependent protein deacetylase HST2 (Saccharomyces cerevisiae S288c) (UniProt P53686); test: Inhibition of yeast Hst2 assessed as residual activity at 500 uM by fluorimetric assay relative to control
[2] = biological target: NAD-dependent protein deacetylase HST2 (Saccharomyces cerevisiae S288c) (UniProt P53686); test: Inhibition of yeast Hst2 assessed as residual activity at 50 uM by fluorimetric assay relative to control
[3] = biological target: T1, NAD-dependent protein deacetylase HST2 (Saccharomyces cerevisiae S288c, UniProt P53686); test: Inhibition of yeast Hst2 by fluorimetric assay
T1 sequence (P53686 whole entry): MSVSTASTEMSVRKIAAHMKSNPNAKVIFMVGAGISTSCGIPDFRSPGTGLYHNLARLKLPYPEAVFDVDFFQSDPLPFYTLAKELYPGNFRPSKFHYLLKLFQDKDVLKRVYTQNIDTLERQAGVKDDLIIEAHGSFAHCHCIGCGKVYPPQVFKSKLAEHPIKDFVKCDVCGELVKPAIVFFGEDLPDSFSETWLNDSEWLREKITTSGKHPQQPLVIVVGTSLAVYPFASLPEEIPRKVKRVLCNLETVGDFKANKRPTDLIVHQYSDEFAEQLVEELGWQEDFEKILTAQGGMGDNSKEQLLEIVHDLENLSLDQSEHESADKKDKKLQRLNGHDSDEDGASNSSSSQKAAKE

[4] = biological target: T2, NAD-dependent protein deacetylase sirtuin-2 (Homo sapiens) (UniProt Q8IXJ6); test: Inhibition of human SIRT2 by fluorogenic assay; design: concentration or dose not given beside the values
T2 sequence (whole entry): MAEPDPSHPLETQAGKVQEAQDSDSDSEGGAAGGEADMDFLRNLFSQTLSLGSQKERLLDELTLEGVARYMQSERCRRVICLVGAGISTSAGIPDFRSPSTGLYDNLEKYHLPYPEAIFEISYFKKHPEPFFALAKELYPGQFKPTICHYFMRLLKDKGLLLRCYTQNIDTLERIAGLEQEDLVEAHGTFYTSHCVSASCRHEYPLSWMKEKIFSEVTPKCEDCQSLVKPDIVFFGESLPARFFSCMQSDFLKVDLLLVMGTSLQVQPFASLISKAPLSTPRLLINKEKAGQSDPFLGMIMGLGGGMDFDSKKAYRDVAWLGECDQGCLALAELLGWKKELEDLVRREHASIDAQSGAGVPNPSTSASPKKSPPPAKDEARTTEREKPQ
How it was run: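 Human SIRT2 isoform II construct with extra N-terminal residues, expressed in E. coli BL21-Gold (DE3) as a His6 fusion. Purified by Ni-NTA, with the tag removed by thrombin, then Q sepharose and Superdex-200 gel filtration. Assayed by fluorigenic deacetylation of Fluor de Lys-SIRT1 substrate.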

[5] = biological target: NAD-dependent histone deacetylase SIR2 (Saccharomyces cerevisiae S288c) (UniProt P06700); test: Inhibition of Sir2 in Saccharomyces cerevisiae inserted URA3 reporter gene assessed as reduction of […] resistance at 1 mM by telomere silencing assay
Chain of NAD-dependent histone deacetylase SIR2 (Saccharomyces cerevisiae S288c) (P06700 whole entry): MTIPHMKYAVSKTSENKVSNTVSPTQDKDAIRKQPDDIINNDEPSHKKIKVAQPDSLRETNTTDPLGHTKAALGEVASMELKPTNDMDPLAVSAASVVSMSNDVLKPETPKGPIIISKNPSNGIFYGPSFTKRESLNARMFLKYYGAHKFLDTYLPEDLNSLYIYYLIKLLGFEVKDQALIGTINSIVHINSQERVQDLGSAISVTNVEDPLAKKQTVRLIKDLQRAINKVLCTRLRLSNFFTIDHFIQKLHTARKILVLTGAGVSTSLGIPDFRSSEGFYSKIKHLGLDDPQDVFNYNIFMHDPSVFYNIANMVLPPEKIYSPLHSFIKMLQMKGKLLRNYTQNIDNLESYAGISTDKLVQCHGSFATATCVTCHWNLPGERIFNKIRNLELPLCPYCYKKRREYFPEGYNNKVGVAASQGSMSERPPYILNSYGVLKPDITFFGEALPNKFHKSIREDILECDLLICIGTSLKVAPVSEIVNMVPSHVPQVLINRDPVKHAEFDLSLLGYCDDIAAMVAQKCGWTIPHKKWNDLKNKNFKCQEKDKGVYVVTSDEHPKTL

[6] = biological target: T3, NAD-dependent protein deacetylase sirtuin-1 (Homo sapiens, UniProt Q96EB6); test: Inhibition of human full length SIRT1 expressed in DE3 cells by fluorimetric assay; format: cell-based
T3 sequence (Q96EB6 whole entry): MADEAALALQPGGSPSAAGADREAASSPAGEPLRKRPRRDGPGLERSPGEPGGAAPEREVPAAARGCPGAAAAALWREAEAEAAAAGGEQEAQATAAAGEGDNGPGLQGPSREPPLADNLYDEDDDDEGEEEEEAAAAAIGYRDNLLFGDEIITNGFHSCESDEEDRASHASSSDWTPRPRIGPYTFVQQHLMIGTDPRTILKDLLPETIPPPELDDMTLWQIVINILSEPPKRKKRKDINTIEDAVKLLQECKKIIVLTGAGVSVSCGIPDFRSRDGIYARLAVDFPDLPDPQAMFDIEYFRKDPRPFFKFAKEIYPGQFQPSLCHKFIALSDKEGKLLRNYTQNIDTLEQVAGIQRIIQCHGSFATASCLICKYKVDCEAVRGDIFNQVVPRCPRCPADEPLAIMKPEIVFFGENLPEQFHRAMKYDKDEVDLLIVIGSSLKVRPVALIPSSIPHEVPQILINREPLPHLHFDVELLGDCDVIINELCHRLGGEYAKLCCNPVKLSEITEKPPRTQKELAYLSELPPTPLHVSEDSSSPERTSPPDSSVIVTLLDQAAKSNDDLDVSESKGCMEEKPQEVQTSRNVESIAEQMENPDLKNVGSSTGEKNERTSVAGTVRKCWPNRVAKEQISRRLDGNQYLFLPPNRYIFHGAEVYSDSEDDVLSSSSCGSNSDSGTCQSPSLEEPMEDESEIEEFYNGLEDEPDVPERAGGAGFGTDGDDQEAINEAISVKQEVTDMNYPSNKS

[7] = biological target: NAD-dependent histone deacetylase SIR2 (Saccharomyces cerevisiae S288c) (UniProt P06700); test: Inhibition of Sir2 in Saccharomyces cerevisiae inserted URA3 reporter gene assessed as reduction of […] resistance at 40 uM by telomere silencing assay
[8] = biological target: T1, NAD-dependent protein deacetylase HST2; test: Mixed inhibition of yeast Hst2 using Acetyl-lysine substrate
[9] = biological target: NAD-dependent histone deacetylase SIR2 (Saccharomyces cerevisiae S288c) (UniProt P06700); test: Inhibition of Sir2 in Saccharomyces cerevisiae inserted URA3 reporter gene assessed as reduction of […] resistance at 10 uM by telomere silencing assay

Chain of NAD-dependent protein deacetylase HST2 (Saccharomyces cerevisiae S288c) (P53686 whole entry): as the sequence (P53686 whole entry) above

| SMILES | Activity [1] | Activity [2] | further results |
| --- | --- | --- | --- |
| COCCCC1c2cc(O)c(OC)cc2CCN1C (centres undefined) | 92% | 99% |  |
| Cc1ccc(OCCCC(=O)Oc2ccc3c(C)cc(=O)oc3c2)cc1 | 57% | 99% |  |
| COCC#CC1(C)c2cc(O)c(OC)cc2CCN1C (centres undefined) | 100% | 100% |  |
| Oc1ccc(Cc2ccccc2)cc1 | 88% | 100% |  |
| Cc1cccc(OCC(=O)Oc2ccc3c(C)cc(=O)oc3c2)c1 | 13% | 90% |  |
| Cc1ccc(OCCCC(=O)Oc2ccc3c(C)cc(=O)oc3c2)c(C)c1 | 51% | 90% |  |
| C[S+]([O-])CCC(C(=O)O)N1C(=O)c2ccccc2C1=O (centres undefined) |  |  | IC50 [3]: Not Active |
| O=C(O)CCCN1C(=O)c2ccccc2C1=O |  |  | IC50 [3]: Not Active |
| NC(=O)c1cccnc1 |  |  | Activity [4]: 26% |
| CCc1ccc(OCCCC(=O)Oc2ccc3c(C)cc(=O)oc3c2)cc1 | 53% | 86% |  |
| O=C(O)CCN1Cc2ccccc2C1=O |  |  | Activity [5]: Active; Activity [4]: 89%; IC50 ([3]; read-out: IC50): 19.9 µM |
| O=C1CCc2c(ccc3ccccc23)O1 [SPLITOMICIN] |  |  | IC50 ([3]; read-out: IC50): > 600 µM |
| COc1ccc(OCCCC(=O)Oc2ccc3c(C)cc(=O)oc3c2)cc1 | 35% | 93% |  |
| NC(=O)C1CCCCc2c1[nH]c1ccc(Cl)cc21 (centres undefined) |  |  | IC50 ([3]; read-out: IC50): 1.3 µM |
| CC(C)C(=O)CCN1C(=O)c2ccccc2C1=O |  |  | IC50 [3]: Not Active |
| Cc1cc(Cl)c(O)c(Cc2c(O)c(Cl)cc(Cl)c2Cl)c1Cl |  |  | IC50 [6]: 34 µM; Activity [7]: Active; Ki [8]: 2.5 µM; Activity [4]: 18.5%; Activity [9]: Active; IC50 ([3]; read-out: IC50): 12.5 µM |
| COc1ccc(OCCCC(=O)Oc2ccc3c(c2)CCC3)cc1 | 58% | 95% |  |
| OC(c1ccccc1)c1ccc(C(F)(F)F)cc1 (centres undefined) | 81% | 100% |  |
| C#CC1c2cc(O)c(OC)cc2CCN1C (centres undefined) | 86% | 100% |  |
| Cn1cc(C2=C(c3cn(CCCSC(=N)N)c4ccccc34)C(=O)NC2=O)c2ccccc21 [BISINDOLYLMALEIMIDE IX] |  |  | IC50 ([3]; read-out: IC50): 20 µM |

| SMILES | Activity [1] | Activity [2] | further results |
| --- | --- | --- | --- |
| C#C[C@@H]1c2cc(O)c(OC)cc2CCN1C | 74% | 97% |  |
| Nc1cccc(Cc2cccc(N)c2)c1 | 100% | 100% |  |
| Cc1cc(Cc2cc(C)c(O)c(C)c2)cc(C)c1O | 43% | 89% |  |
| Oc1c(Cc2ccccc2Cl)ccc2cccnc12 | 100% | 100% |  |
| COCC#CC1c2cc(O)c(OC)cc2CCN1C (centres undefined) |  |  | Activity [4]: 92.1% |
| Cc1ccc2[nH]c3c(c2c1)CCCCC3C(N)=O (centres undefined) |  |  | IC50 [6]: 0.64 µM; IC50 ([3]; read-out: IC50): 14.5 µM |
| O=C1c2ccccc2C(=O)N1CCBr |  |  | IC50 [3]: Not Active |
| COCC#CC1c2cc(O)c(OC)cc2CCN1Cc1ccc(OC)cc1 (centres undefined) |  |  | IC50 ([3]; read-out: IC50): 260 µM |
| Cc1cc(=O)oc2cc(OC(=O)COc3ccccc3)ccc12 | 45% | 91% |  |
| COC/C=C/C1c2cc(O)c(OC)cc2CCN1C (centres undefined) | 94% | 97% |  |
| O=C(O)CCN1C(=O)c2cc(Cl)c(Cl)cc2C1=O |  |  | IC50 [3]: Not Active |
| COc1cc2c(cc1O)CN(C)CC2 | 98% | 100% |  |
| C#C[C@H]1c2cc(O)c(OC)cc2CCN1C | 70% | 96% |  |
| Cc1c(Cl)c(=O)oc2cc(OC(=O)CCNC(=O)Oc3ccccc3)ccc12 | 74% | 100% |  |
| O=C(O)CCN1C(=O)c2ccc(-c3nc4ccccc4c(=O)o3)cc2C1=O |  |  | IC50 [3]: Not Active |
| Nc1ccc2c(c1)C(=O)N(CCC(=O)O)C2 |  |  | IC50 [3]: Not Active |
| Cc1c(Cl)c(=O)oc2cc(OC(=O)CCCOc3ccc(Cl)cc3Cl)ccc12 | 68% | 90% |  |
| CN(C)CCCCC(=O)Nc1ccc(NC(=S)NC(=O)c2ccc(C(C)(C)C)cc2)cc1 |  |  | IC50 ([3]; read-out: IC50): > 100 µM |
| Cc1ccc(OCCCC(=O)Oc2ccc3c(c2)CCC3)c(C)c1 | 49% | 93% |  |
